Series [1] can be described thus: folding enthalpy; higher = less favourable; fluorescence melt of hairpins on a sequencing array, two-state fit. Conditions: sodium 0.088 M. In a few lines: (§1)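 Library hairpins on a sequenced MiSeq flow cell carried annealed Cy3 and quencher oligos, and their Cy3 fluorescence was imaged in 50 mM Na-HEPES pH 8.0 with 25 mM NaCl, in 2.5 °C steps up to 60 °C. Signals were normalised to Cy3 before quenching and to control constructs. Melting temperature and folding enthalpy were obtained from bootstrapped two-state fits, combined by inverse-variance weighting across four replicates, and the fitted temperatures were then raised by 9.35 °C to match UV melts.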

Series [2] can be described thus: melting temperature; fluorescence melt of hairpins on a sequencing array, two-state fit, raised by 9.35 °C to match UV melts. The following applies: sodium 0.088 M. An outline of the steps: as §1

Regarding GTGGTGGGAAACTGCCAC ((((..(....)..)))), the folding enthalpy in series [1] was -29.2 kcal/mol. For the same sequence, the Tm in series [2] came out at 49.1 °C.

On to GTGGTTCCGAAAGGACAC (((..(((....)))))), for which, in series [1], the folding enthalpy is -17.3 kcal/mol. Further, the Tm in series [2] stood at 40 °C.

With GTGGTTCGAAAGAACAC (((.(((....)))))), the folding enthalpy in series [1] is -16.8 kcal/mol. In addition, in series [2], the Tm came out at 47.8 °C.

On to GTGGTTGGAAACAACCAC (((((((....))))))), for which, in series [1], the folding enthalpy is -44.5 kcal/mol. Also, in series [2], the Tm stood at 65.7 °C.

For GTGGTTGGAAACAATCGC (.(.(((....))).).), the folding enthalpy in series [1] was -23.3 kcal/mol. The Tm in series [2] came out at 35 °C.

Consider GTGGTTGGAAACAGCTAC ((.(.((....)).).)), for which the folding enthalpy in series [1] is -23.3 kcal/mol. The Tm in series [2] stood at 33.1 °C.

Regarding GTGTAACGAAAGTTGCAC (((.(((....))).))), the folding enthalpy in series [1] was -33 kcal/mol. Also, in series [2], the Tm was found to be 53.6 °C.

On to GTGTAAGCGAAAGCTCAC (((..(((....)))))), for which the folding enthalpy in series [1] was -19.3 kcal/mol. Moreover, the Tm in series [2] worked out at 44.9 °C.

Take GTGTAAGGAAACTTACAC (((((((....))))))): in series [1], the folding enthalpy was -42.2 kcal/mol. For the same sequence, the Tm in series [2] came to 54.2 °C.

GTGTAATCGAAAGATCAC (((..(((....)))))): in series [1], the folding enthalpy is -23.9 kcal/mol. For the same sequence, the Tm in series [2] came out at 33.8 °C.

On to GTGTACCGAAAGGTCAC (((.(((....)))))), for which the folding enthalpy in series [1] is -30.5 kcal/mol. The Tm in series [2] came out at 53 °C.

Take GTGTACCGAAAGGTGCAC (((.(((....))).))): the folding enthalpy in series [1] was -34.1 kcal/mol. The Tm in series [2] came to 65.2 °C.

On to GTGTACGAAAGTACGCAC ((((((....)))..))), for which the folding enthalpy in series [1] was -14.5 kcal/mol. For the same sequence, in series [2], the Tm stood at 49.9 °C.

GTGTACGAAAGTAGACAC ((((((....)))..))): the folding enthalpy in series [1] is -22.7 kcal/mol. Also, in series [2], the Tm came to 40.8 °C.

As for GTGTACGAAAGTAGCCAC ((((((....)))..))), the folding enthalpy in series [1] is -14.2 kcal/mol. The Tm in series [2] is 31.9 °C.

In the case of GTGTACGAAAGTATGCAC ((((((....)))..))), the folding enthalpy in series [1] was -17.7 kcal/mol. The Tm in series [2] was 35.6 °C.

GTGTACGGAAACGCACAC ((((.((....)).)))): the folding enthalpy in series [1] was -38.1 kcal/mol. In addition, the Tm in series [2] was found to be 49.1 °C.

For GTGTACGGAAACGTACAC (((((((....))))))), the folding enthalpy in series [1] was -33.6 kcal/mol. Further, in series [2], the Tm came to 67.2 °C.

For GTGTACGGAAACGTACGC (.(((((....))))).), in series [1], the folding enthalpy is -20.6 kcal/mol. Further, the Tm in series [2] was determined as 55.1 °C.

As for GTGTAGACGAAAGTCCAC (((..(((....)))))), in series [1], the folding enthalpy is -20.6 kcal/mol. Moreover, the Tm in series [2] stood at 42.8 °C.

Take GTGTAGGGAAACCTACAC (((((((....))))))): the folding enthalpy in series [1] is -41.1 kcal/mol. Further, the Tm in series [2] stood at 61.5 °C.

As for GTGTAGGGAAACTTACAC (((((.(....).))))), the folding enthalpy in series [1] is -21.3 kcal/mol. The Tm in series [2] was found to be 42 °C.

For GTGTATACGAAAGTACAC (((..(((....)))))), the folding enthalpy in series [1] was -23.2 kcal/mol. Also, in series [2], the Tm was 41.1 °C.

Regarding GTGTATCCGAAAGGACAC (((..(((....)))))), the folding enthalpy in series [1] is -21.6 kcal/mol. Also, in series [2], the Tm worked out at 42.2 °C.

Regarding GTGTATCGAAAGATGCAC (((.(((....))).))), the folding enthalpy in series [1] was -41.9 kcal/mol. The Tm in series [2] came to 53.6 °C.

Consider GTGTCAGGAAACCAACAC ((((..(....)..)))), for which the folding enthalpy in series [1] was -13.5 kcal/mol. In addition, the Tm in series [2] was 28 °C.

Consider GTGTCCGAAAGGAGACAC ((((((....)))..))), for which the folding enthalpy in series [1] is -21.7 kcal/mol. Moreover, the Tm in series [2] stood at 50.7 °C.

Consider GTGTCCGAAAGGATCCAC ((((((....)))..))), for which the folding enthalpy in series [1] was -10.4 kcal/mol. Further, the Tm in series [2] stood at 32.7 °C.

Take GTGTCCGGAAACGGGTAC ((..(((....)))..)): in series [1], the folding enthalpy was -20 kcal/mol. For the same sequence, the Tm in series [2] is 42.4 °C.

On to GTGTCGAAAGACAC (((((....))))), for which, in series [1], the folding enthalpy is -25.7 kcal/mol. Also, the Tm in series [2] was 68 °C.

Regarding GTGTCGCGAAAGCGCCAC (((.(((....))).))), in series [1], the folding enthalpy was -25.7 kcal/mol. Moreover, the Tm in series [2] came to 57.7 °C.

On to GTGTCGGGAAACTGACGC (.(((.(....).))).), for which the folding enthalpy in series [1] is -24.5 kcal/mol. For the same sequence, in series [2], the Tm was 45.5 °C.

With GTGTCTACGAAAGTACAC (((..(((....)))))), the folding enthalpy in series [1] was -13.2 kcal/mol. For the same sequence, the Tm in series [2] came to 38.5 °C.

On to GTGTCTGGAAACAGACGC (.(((((....))))).), for which the folding enthalpy in series [1] was -33.4 kcal/mol. In series [2], the Tm is 54.7 °C.

Consider GTGTCTGGAAACAGGCAC (((.(((....))).))), for which the folding enthalpy in series [1] was -33.4 kcal/mol. For the same sequence, the Tm in series [2] was 54.5 °C.

With GTGTGACGAAAGTCTCAC (((.(((....))).))), the folding enthalpy in series [1] is -31.9 kcal/mol. For the same sequence, the Tm in series [2] is 55.9 °C.

These data come from the array DNA melting data of Ke et al. (doi:10.1101/2024.01.08.574731).
